Legend:
[1] = target: T1, 5-hydroxytryptamine receptor 1A (Homo sapiens, UniProt P08908); test: Displacement of [3H]-8-OH-DPAT from 5HT1A receptor (unknown origin) expressed in HEK293 cells membranes incubated for 60 mins by scintillation counting method; assay type: cell membranes
T1 sequence (P08908 whole entry): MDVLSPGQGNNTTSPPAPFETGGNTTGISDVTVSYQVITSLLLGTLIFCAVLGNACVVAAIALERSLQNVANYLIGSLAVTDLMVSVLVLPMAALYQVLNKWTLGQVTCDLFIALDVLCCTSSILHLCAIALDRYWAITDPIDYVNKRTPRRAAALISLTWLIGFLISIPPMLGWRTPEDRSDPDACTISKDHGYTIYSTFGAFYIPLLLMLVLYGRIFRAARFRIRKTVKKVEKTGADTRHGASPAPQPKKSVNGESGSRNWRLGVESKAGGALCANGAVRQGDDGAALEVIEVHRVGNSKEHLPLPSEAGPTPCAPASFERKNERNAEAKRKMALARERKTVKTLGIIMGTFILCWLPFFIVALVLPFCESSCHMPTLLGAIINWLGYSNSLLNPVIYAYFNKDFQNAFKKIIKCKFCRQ

[2] = target: T2, 5-hydroxytryptamine receptor 7 (Homo sapiens, UniProt P34969); test: Displacement of [3H]-LSD from 5HT7 receptor (unknown origin) expressed in CHO cell membranes incubated for 120 mins by scintillation counting method
[3] = target: Sodium-dependent serotonin transporter (Rattus norvegicus, UniProt P31652); test: Inhibition of rat synaptosomes 5HT transporter assessed as reduction in [3H]serotonin reuptake incubated for 15 mins by scintillation counting method; assay type: subcellular
[4] = Half life in rat liver microsomes at 1 uM in presence of NADPH generating system measured for 10 to 90 mins by LC-MS/MS analysis; assay type: ADME, Microsome
Procedure, shortened: (§1)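 Rat liver microsomes; stability expressed as t1/2 (min) and intrinsic clearance (μL/min/mg).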

[5] = Clearance in rat liver microsomes at 1 uM in presence of NADPH generating system measured for 10 to 90 mins by LC-MS/MS analysis; assay type: ADME, Microsome; procedure, shortened: as §1
[6] = target: T3, 5-hydroxytryptamine receptor 1A (Homo sapiens) (UniProt P08908); test: Displacement of [3H]-8-OH-DPAT from 5HT1A receptor (unknown origin) expressed in HEK293 cells membranes at 10 uM incubated for 60 mins by scintillation counting method relative to control; assay type: cell membranes
T3 sequence (whole entry): T1 sequence (P08908 whole entry)
Procedure, shortened: (§2)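 Single-concentration screen at 10 μM, reported as percent inhibition; 5-HT1A by [3H]-8-OH-DPAT displacement from HEK-293 membrane homogenates, 5-HT7 by [3H]-LSD displacement from CHO membrane homogenates, SERT by [3H]-5-HT uptake into rat brain synaptosomes.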

[7] = target: T2, 5-hydroxytryptamine receptor 7; test: Displacement of [3H]-LSD from 5HT7 receptor (unknown origin) expressed in CHO cell membranes at 10 uM incubated for 120 mins by scintillation counting method relative to control; procedure, shortened: as §2
[8] = target: Sodium-dependent serotonin transporter (Rattus norvegicus) (UniProt P31652); test: Inhibition of rat synaptosomes 5HT transporter assessed as reduction in [3H]serotonin reuptake at 10 uM incubated for 15 mins by scintillation counting method relative to control; assay type: subcellular; procedure, shortened: as §2
[9] = Half life in human liver microsomes at 1 uM in presence of NADPH generating system measured for 10 to 90 mins by LC-MS/MS analysis; assay type: ADME, Microsome
Procedure, shortened: (§3)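 Human liver microsomes; metabolic stability as half-life (min) and clearance (μL/min/mg).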

[10] = Clearance in human liver microsomes at 1 uM in presence of NADPH generating system measured for 10 to 90 mins by LC-MS/MS analysis; assay type: ADME, Microsome; procedure, shortened: as §3
[11] = target: T1, 5-hydroxytryptamine receptor 1A; test: Agonist activity at human recombinant 5HT1A receptor (unknown origin) stably expressed in CHO-K1 incubated for 30 mins by [35S]GTPgammaS binding assay; assay type: functional
[12] = target: T2, 5-hydroxytryptamine receptor 7; assay type: functional
Mus musculus [13] = test: Antidepressant activity in orally dosed ICR mouse assessed as decrease in immobility time measured 1 hr post last dose by forced swim test; assay type: functional, organism-based
Procedure, shortened: (§4)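 Male ICR mice dosed orally once daily for 7 days at 10, 20 or 40 mg/kg/day; immobility time scored in forced swim test against vehicle group; n = 10 per group, mean ± SEM.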

Mus musculus [14] = test: Antidepressant activity in ICR mouse assessed as decrease in immobility time at 10 mg/kg, po administrated for daily for 7 days measured 1 hr post last dose by forced swim test relative to control; assay type: functional; parameters: scale not given: the % may be the effect or the level left; procedure, shortened: as §4
Mus musculus [15] = test: Antidepressant activity in ICR mouse assessed as decrease in immobility time at 40 mg/kg, po administrated for daily for 7 days measured 1 hr post last dose by forced swim test relative to control; assay type: functional; parameters: scale not given: the % may be the effect or the level left; procedure, shortened: as §4
Mus musculus [16] = test: Antidepressant activity in ICR mouse assessed as decrease in immobility time at 20 mg/kg, po administrated for daily for 7 days measured 1 hr post last dose by forced swim test relative to control; assay type: functional; parameters: scale not given: the % may be the effect or the level left; procedure, shortened: as §4
Mus musculus [17] = test: Antidepressant activity in orally dosed ICR mouse assessed as decrease in immobility time measured 1 hr post last dose by tail suspension test; assay type: functional, organism-based
Procedure, shortened: (§5)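 Male ICR mice given oral doses once daily for 7 days (10, 20, 40 mg/kg/day); immobility time recorded in tail suspension test versus control group.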

Mus musculus [18] = test: Antidepressant activity in ICR mouse assessed as decrease in immobility time at 10 mg/kg, po administrated for daily for 7 days measured 1 hr post last dose by tail suspension test relative to control; assay type: functional; parameters: scale not given: the % may be the effect or the level left; procedure, shortened: as §5
Mus musculus [19] = test: Antidepressant activity in ICR mouse assessed as decrease in immobility time at 20 mg/kg, po administrated for daily for 7 days measured 1 hr post last dose by tail suspension test relative to control; assay type: functional; parameters: scale not given: the % may be the effect or the level left; procedure, shortened: as §5
Mus musculus [20] = test: Antidepressant activity in ICR mouse assessed as decrease in immobility time at 40 mg/kg, po administrated for daily for 7 days measured 1 hr post last dose by tail suspension test relative to control; assay type: functional; parameters: scale not given: the % may be the effect or the level left; procedure, shortened: as §5

T2 sequence (P34969 whole entry): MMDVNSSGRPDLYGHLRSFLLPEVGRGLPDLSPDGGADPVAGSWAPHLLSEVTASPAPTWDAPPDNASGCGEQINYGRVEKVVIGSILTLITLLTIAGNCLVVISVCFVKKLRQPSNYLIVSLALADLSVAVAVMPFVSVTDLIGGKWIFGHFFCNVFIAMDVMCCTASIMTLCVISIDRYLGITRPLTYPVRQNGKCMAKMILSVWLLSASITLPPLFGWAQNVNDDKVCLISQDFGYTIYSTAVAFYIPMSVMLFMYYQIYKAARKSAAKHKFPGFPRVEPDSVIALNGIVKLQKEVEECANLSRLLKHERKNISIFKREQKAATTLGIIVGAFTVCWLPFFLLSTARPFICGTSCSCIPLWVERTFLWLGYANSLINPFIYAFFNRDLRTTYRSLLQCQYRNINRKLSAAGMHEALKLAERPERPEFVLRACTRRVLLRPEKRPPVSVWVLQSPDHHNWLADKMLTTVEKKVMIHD
Sequence of Sodium-dependent serotonin transporter (Rattus norvegicus) (P31652 whole entry): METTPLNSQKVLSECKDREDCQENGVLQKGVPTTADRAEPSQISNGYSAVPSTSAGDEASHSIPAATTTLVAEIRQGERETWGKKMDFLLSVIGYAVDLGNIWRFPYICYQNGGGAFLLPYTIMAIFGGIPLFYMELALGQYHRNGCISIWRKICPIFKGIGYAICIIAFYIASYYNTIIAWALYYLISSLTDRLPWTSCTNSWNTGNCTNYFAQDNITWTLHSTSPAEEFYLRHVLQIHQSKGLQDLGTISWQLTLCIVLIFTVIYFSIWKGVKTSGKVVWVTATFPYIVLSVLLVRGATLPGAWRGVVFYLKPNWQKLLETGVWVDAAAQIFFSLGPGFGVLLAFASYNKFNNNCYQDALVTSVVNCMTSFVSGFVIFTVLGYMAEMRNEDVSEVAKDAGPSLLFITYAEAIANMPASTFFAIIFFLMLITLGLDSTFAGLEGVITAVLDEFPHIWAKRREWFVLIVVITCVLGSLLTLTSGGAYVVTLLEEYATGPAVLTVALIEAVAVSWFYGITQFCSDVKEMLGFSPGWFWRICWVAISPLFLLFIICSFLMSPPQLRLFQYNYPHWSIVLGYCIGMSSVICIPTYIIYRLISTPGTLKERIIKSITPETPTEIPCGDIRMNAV
Sequence of Sodium-dependent serotonin transporter (P31652 whole entry): as above

Row | Compound | Ki [1] [nM] | Ki [2] [nM] | IC50 [3] [nM] | half-life at 1 µM [4] [min] | CLH [5] [µL/min/mg] | also measured
1 | Fc1ccc(N2CCN(CCCc3c[nH]c4ccc(F)cc34)CC2)c(-c2cccs2)c1 | 38 | 11 | 21 |  |  | 
2 | Fc1ccc(N2CCN(CCCc3c[nH]c4ccc(F)cc34)CC2)c(-c2ccoc2)c1 | 15 | 11 | 3 | 10.3 | 134 | 
3 | Fc1ccc(N2CCN(CCCc3c[nH]c4ccc(F)cc34)CC2)c(-c2cccnc2)c1 |  |  |  | 5.8 | 240 | inhibition [6]: 99.1%; inhibition [7]: 100%; inhibition [8]: 104%
4 | Fc1ccc(N2CCN(CCCc3c[nH]c4ccc(F)cc34)CC2)c(-c2cn[nH]c2)c1 | 6.3 | 0.9 | 1.3 | 7.2 | 192 | 
5 | Fc1ccc2[nH]cc(CCCCN3CCN(c4nsc5ccccc45)CC3)c2c1 |  |  | 7.08 | 3.4 | 403 | inhibition [6]: 101%; inhibition [7]: 98.5%
6 | Fc1ccc2[nH]cc(CCN3CCN(c4nsc5ccccc45)CC3)c2c1 | 1.6 | 0.99 | 23 | 3.1 | 452 | 
7 | Fc1ccc(N2CCN(CCCc3c[nH]c4ccc(F)cc34)CC2)c(-c2cc[nH]c2)c1 |  |  |  |  |  | inhibition [6]: 97.4%; inhibition [7]: 99.1%; inhibition [8]: 78.9%
8 | Fc1ccc(C2CCN(CCCc3c[nH]c4ccc(F)cc34)CC2)c(-c2ccccc2)c1 |  |  | 14 | 48.6 | 28.5 | half-life at 1 µM [9]: 49.9 min; CLH [10]: 27.8 µL/min/mg; EC50 [11]: 1180 nM; IC50 [12]: 650 nM; Activity (Mus musculus [13]): Dose-dependent effect; Activity (Mus musculus [14]): 29%; Activity (Mus musculus [15]): 43%; Activity (Mus musculus [16]): 47%; Activity (Mus musculus [17]): Dose-dependent effect; Activity (Mus musculus [18]): 28%; Activity (Mus musculus [19]): 35%; Activity (Mus musculus [20]): 43%
9 | Fc1ccc2[nH]cc(CCCN3CCN(c4nsc5ccccc45)CC3)c2c1 | 1.6 | 2.2 | 1.1 | 3.5 | 397 | 
10 | COc1ccc2[nH]c([S+]([O-])Cc3ncc(C)c(OC)c3C)nc2c1 (stereo not given) [OMEPRAZOLE] |  |  |  |  | 163 | 
11 | N#Cc1ccc2[nH]cc(CCCCN3CCN(c4ccc5oc(C(N)=O)cc5c4)CC3)c2c1 [VILAZODONE] |  | 3900 |  | 28.5 | 48.6 | half-life at 1 µM [9]: 53.3 min; CLH [10]: 26 µL/min/mg; Activity (Mus musculus [20]): 60%
12 | Fc1ccc2c(C3CCN(CCCc4c[nH]c5ccc(F)cc45)CC3)noc2c1 |  |  | 0.92 | 4.6 | 301 | inhibition [6]: 101%; inhibition [7]: 99.8%
13 | Fc1ccc(N2CCN(CCCc3c[nH]c4ccc(F)cc34)CC2)c(-c2ccsc2)c1 | 8.4 | 2 | 4 | 24.5 | 56.5 | 
14 | Fc1ccc(N2CCN(CCCc3c[nH]c4ccc(F)cc34)CC2)c(-c2cncnc2)c1 |  |  |  | 6.6 | 209 | inhibition [6]: 98.8%; inhibition [7]: 90.9%; inhibition [8]: 102%
15 | Cc1ccc(Sc2ccccc2N2CCNCC2)c(C)c1 [VORTIOXETINE] |  |  |  |  | 153 | half-life at 1 µM [9]: 214 min; CLH [10]: 6.47 µL/min/mg; Activity (Mus musculus [15]): 35%
16 | Fc1ccc(C2CCN(CCCc3c[nH]c4ccc(F)cc34)CC2)c(-c2ccsc2)c1 |  |  | 14 | 18.3 | 75.6 | 
17 | COc1ccc2c(c1)[C@]13CCCC[C@@H]1[C@H](C2)N(C)CC3 [DEXTROMETHORPHAN] |  |  |  |  |  | half-life at 1 µM [9]: 44.7 min; CLH [10]: 31 µL/min/mg
18 | Cn1cc(-c2cc(F)ccc2N2CCN(CCCc3c[nH]c4ccc(F)cc34)CC2)cn1 |  |  | 2.7 | 9.5 | 146 | 
